Sampled rows, rich in hits. Any-hit rate of the full collection: about 2.6%.
ABCB6 inh 2 – inhibitors of human ABC transporter ABCB6; Q9NP58; K562-ABCB6 porphyrin accumulation, flow cytometry, 1 h; stronger effect = lower value; fluorescence ratio to DMSO, % at 10 µM; hit rate 0.19% among 360,000; AID 602162;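 active = fluorescence ratio to DMSO below 75%, the collection mean minus 3 SD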;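 also: signal is porphyrin accumulated inside mitochondria; 100% equals median channel fluorescence of DMSO control wells; lower ratio means ABCB6 inhibition with less porphyrin fluorescence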
Target sequence (Q9NP58 whole entry, looked up): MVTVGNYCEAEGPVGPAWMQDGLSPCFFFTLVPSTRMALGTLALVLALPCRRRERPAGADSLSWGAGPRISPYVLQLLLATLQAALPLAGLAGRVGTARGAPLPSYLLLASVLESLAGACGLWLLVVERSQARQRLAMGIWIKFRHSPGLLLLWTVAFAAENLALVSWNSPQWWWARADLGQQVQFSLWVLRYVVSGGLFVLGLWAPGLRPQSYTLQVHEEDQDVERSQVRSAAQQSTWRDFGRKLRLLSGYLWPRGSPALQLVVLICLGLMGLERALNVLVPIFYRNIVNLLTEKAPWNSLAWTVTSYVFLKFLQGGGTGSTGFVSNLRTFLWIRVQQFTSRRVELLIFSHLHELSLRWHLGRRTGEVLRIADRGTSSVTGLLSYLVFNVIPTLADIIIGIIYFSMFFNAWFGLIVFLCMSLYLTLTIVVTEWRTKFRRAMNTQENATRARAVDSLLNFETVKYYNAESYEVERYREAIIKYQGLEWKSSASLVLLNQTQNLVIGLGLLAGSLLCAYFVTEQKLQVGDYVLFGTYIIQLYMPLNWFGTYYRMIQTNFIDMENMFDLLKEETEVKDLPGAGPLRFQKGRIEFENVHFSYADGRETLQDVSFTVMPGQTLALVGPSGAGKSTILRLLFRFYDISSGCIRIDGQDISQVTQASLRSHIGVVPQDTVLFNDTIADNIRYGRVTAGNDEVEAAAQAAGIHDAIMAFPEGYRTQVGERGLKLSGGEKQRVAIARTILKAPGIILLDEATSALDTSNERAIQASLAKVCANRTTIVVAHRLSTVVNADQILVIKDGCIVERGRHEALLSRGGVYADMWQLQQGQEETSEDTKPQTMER
Tb MetRS inh – blocks T. brucei methionyl-tRNA synthetase activity | purified T. brucei MetRS, ATP depletion, Kinase-Glo luminescence | inhibition, % at 11.9 µM | hit rate 0.4% among 360,000 | AID 624268;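 active = inhibition above a per-plate cutoff of the control wells' mean inhibition plus 3 SD, cut at about 5.5% in these data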;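 also: 0% = DMSO wells median and 100% = median of wells with control inhibitor compound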
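Dosing: 11.9 µM compound single dose, 0.9% DMSO; Assay system: purified T. brucei MetRS enzyme; Measured by: Kinase-Glo luciferase luminescence reporting remaining unconsumed ATP; Schedule: 15 min plus 2 h at 25 °C.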
Exocytosis inh – lytic granule exocytosis inhibition | TALL-104 LAMP-1 surface exposure, flow cytometry; cells stimulated with thapsigargin and PMA | inhibition, % at 10 µM | hit rate 0.66% among 360,000 | AID 651702;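 active = inhibition above about 55%, limit read from the data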
hiPSC survival – hiPSC single-cell survival enhancement | AID 602274 | hit rate 0.044% among 360,000 | ATPlite luminescence; 100% = ROCK inhibitor wells, 0% = DMSO | survival enhancement, % at 20 µM; in the data active = survival enhancement above about 18%;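 also: cells exposed to compounds for 16 hours before the ATP read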
MC4R ag barr – activates human MC4R beta-arrestin recruitment; P32245; U2OS MC4R beta-arrestin complementation, luminescence; percent of melanotan II response, DMSO zero; activation, % at 8.9 µM; hit rate 0.98% among 360,000; AID 540308;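 active = activation above a per-plate cutoff, the mean activation of sample wells on that plate plus 3 SD, cut at about 8% in these data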
MC4R antag cAMP – antagonists of human melanocortin 4 receptor (MC4R); MC4R-expressing cells, MTII-stimulated cAMP, LANCE TR-FRET; hit rate 0.48% among 360,000; AID 540295; inhibition, % at 6.5 µM; P32245;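 active = inhibition above its plate's cutoff, the mean of tested wells on that plate plus 3 SD, cut at about 29% in these data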;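 also: 0% = Melanotan II alone and 100% = Melanotan II plus saturating MCL0020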
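Assay system: human MC4R-expressing U2OS cells; reagent: Melanotan II stimulation of cells; dosing: 6.5 µM single dose; timing: compound 30 min, challenge 1 h, detection 1 h; signal: TR-FRET cAMP assay; replicates: one well per compound, no replicates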
Tb MetRS conf – confirmation of Trypanosoma brucei MetRS inhibitors; hit rate 93% among 1,400; T. brucei MetRS enzyme, luminescence (ATP depletion); shares compounds with Tb MetRS inh; inhibition, % at 11.9 µM; in the data active = inhibition above about 7%
Jurkat tox – Jurkat T cell cytotoxicity for MetRS hits; shares compounds with Tb MetRS inh; Jurkat cells viability, ATP luminescence; inhibition, % at 8.3 µM; hit rate 12% among 1,400; in the data active = inhibition above about 15%;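 also: 0% = vehicle and 100% = reference inhibitor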
Tb MetRS inh FP – orthogonal test for Trypanosoma brucei MetRS inhibitors; shares compounds with Tb MetRS inh; purified T. brucei MetRS, fluorescence polarization; AID 651607; inhibition, % at 11.9 µM; hit rate 44% among 1,400; in the data active = inhibition above about 17%;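 also: 0% = vehicle wells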
Starred values were filed as active, the others as inactive.

What do the screens show for `NS(=O)(=O)c1ccc(CNc2nc(-c3cccnc3)nc3ccccc23)cc1`?
ABCB6 inh 2: 95.0; Tb MetRS inh: 0.4; Exocytosis inh: -2.7; hiPSC survival: -0.2; MC4R ag barr: 0.4; MC4R antag cAMP: -0.2

Results for CCc1ccc(C(=O)c2ccccc2C(=O)O)s1 ?
ABCB6 inh 2: 107.0; Tb MetRS inh: 0.3; Exocytosis inh: 5.3; hiPSC survival: 0.6; MC4R ag barr: -1.3; MC4R antag cAMP: 7.5

How did COc1ccc(N2CCN(c3ccc(NC(=O)c4ccc5c(c4)OCO5)cc3C#N)CC2)cc1 do in these assays?
ABCB6 inh 2: 99.0; Tb MetRS inh: 0.1; Exocytosis inh: -3.2; hiPSC survival: 1.6; MC4R ag barr: 0.3; MC4R antag cAMP: 16.8

Results for COc1ccc(N2CCC(CNC(=O)Nc3ccc(Cl)cc3)C2)cc1 (centres undefined) ?
ABCB6 inh 2: 97.0; Tb MetRS inh: 13.8*; Exocytosis inh: -3.1; hiPSC survival: -0.4; MC4R ag barr: 4.2; MC4R antag cAMP: 10.5; Tb MetRS conf: 28.7*; Jurkat tox: 10.9; Tb MetRS inh FP: 25.4*

How did Cc1ccc2[nH]c(=O)c(CN(Cc3cccnc3)C(=O)c3ccncc3)cc2c1 do in these assays?
ABCB6 inh 2: 94.0; Tb MetRS inh: 0.3; Exocytosis inh: -7.6; hiPSC survival: 1.9; MC4R ag barr: -2.1; MC4R antag cAMP: -2.4

What do the screens show for `COc1ccc(-c2noc(N3CCC(C(=O)Nc4ccccc4Cl)CC3)n2)cc1`?
ABCB6 inh 2: 93.0; Tb MetRS inh: 0.0; Exocytosis inh: -1.1; hiPSC survival: 0.8; MC4R ag barr: 3.9; MC4R antag cAMP: 16.4

What do the screens show for `CCCCCN(C(=O)CCC(=O)OCC(=O)Nc1ccc(C)cc1F)c1c(N)n(CCCC)c(=O)[nH]c1=O`?
ABCB6 inh 2: 96.0; Tb MetRS inh: 0.4; Exocytosis inh: -1.3; hiPSC survival: -0.5; MC4R ag barr: -2.2; MC4R antag cAMP: 4.2

Results for O=[N+]([O-])c1ccc(N2CCCCC2)cc1 ?
ABCB6 inh 2: 99.0; Tb MetRS inh: 0.1; Exocytosis inh: -3.1; hiPSC survival: -0.8; MC4R ag barr: -0.3; MC4R antag cAMP: -0.8

Results for Cc1ccc(NC(=O)CSC2=NN3CCCC(=O)N=C3S2)cc1Cl ?
ABCB6 inh 2: 93.0; Tb MetRS inh: -0.1; Exocytosis inh: -8.8; hiPSC survival: -0.6; MC4R ag barr: -2.0; MC4R antag cAMP: 9.9

How did Cc1cc(C)n(-c2nnc(C)n2/N=C/c2cc(Br)ccc2OCc2ccccc2)n1 do in these assays?
ABCB6 inh 2: 93.0; Tb MetRS inh: 6.4*; Exocytosis inh: 25.6; hiPSC survival: 2.0; MC4R ag barr: -1.2; MC4R antag cAMP: -7.3; Tb MetRS conf: 1.3; Jurkat tox: -2.1; Tb MetRS inh FP: 3.7

How did O=C1CC(N(CCc2ccccc2)C(=S)Nc2ccccc2)C(=O)N1c1ccccc1 (centres undefined) do in these assays?
ABCB6 inh 2: 112.0; Tb MetRS inh: 30.9*; Exocytosis inh: 3.9; hiPSC survival: 0.2; MC4R ag barr: 5.8; MC4R antag cAMP: 13.7; Tb MetRS conf: 38.2*; Jurkat tox: 2.5; Tb MetRS inh FP: 22.9*

How did COc1cc(OC)c(CN2CCC(Cc3ccccc3)CC2)cc1Br do in these assays?
ABCB6 inh 2: 100.0; Tb MetRS inh: -0.5; Exocytosis inh: 0.1; hiPSC survival: -0.6; MC4R ag barr: 1.9; MC4R antag cAMP: -4.5

What do the screens show for `O=C(CN(Cc1ccccc1)C1=NCCS1)c1ccc(Cl)cc1`?
ABCB6 inh 2: 100.0; Tb MetRS inh: 24.7*; Exocytosis inh: -0.4; hiPSC survival: 2.2; MC4R ag barr: -0.2; MC4R antag cAMP: 3.0; Tb MetRS conf: 41.8*; Jurkat tox: 12.8; Tb MetRS inh FP: 23.1*

Results for O=C(COC(=O)CCCSc1nc2ccccc2[nH]1)Nc1ccc(Cl)cc1 ?
ABCB6 inh 2: 96.0; Tb MetRS inh: 12.7*; Exocytosis inh: 1.4; hiPSC survival: 4.6; MC4R ag barr: -0.9; MC4R antag cAMP: -2.1; Tb MetRS conf: 21.2*; Jurkat tox: 0.6; Tb MetRS inh FP: 12.9

How did Cc1cccc(NC(=O)CCNC(=O)c2ccc(Br)cc2)c1 do in these assays?
ABCB6 inh 2: 97.0; Tb MetRS inh: 30.7*; Exocytosis inh: 11.1; hiPSC survival: -0.2; MC4R ag barr: -1.2; MC4R antag cAMP: 6.8; Tb MetRS conf: 55.5*; Jurkat tox: 0.8; Tb MetRS inh FP: 69.9*

How did O=C1CC(SCc2nc3ccccc3[nH]2)C(=O)N1c1cccc(Cl)c1 (centres undefined) do in these assays?
ABCB6 inh 2: 93.0; Tb MetRS inh: 79.6*; Exocytosis inh: -0.2; hiPSC survival: 0.9; MC4R ag barr: -1.7; MC4R antag cAMP: 5.9; Tb MetRS conf: 91.0*; Jurkat tox: -1.3; Tb MetRS inh FP: 61.4*

Results for O=C(O)c1ccccc1-c1ccccc1C(=O)NNc1ccc([N+](=O)[O-])cc1 ?
ABCB6 inh 2: 105.0; Tb MetRS inh: 0.5; Exocytosis inh: 2.2; hiPSC survival: -0.1; MC4R ag barr: -2.3; MC4R antag cAMP: -2.9

How did Cc1ccc(Cn2c(Sc3ncccn3)nc3c2c(=O)[nH]c(=O)n3C)cc1 do in these assays?
ABCB6 inh 2: 95.0; Tb MetRS inh: -0.2; Exocytosis inh: 3.9; hiPSC survival: -1.6; MC4R ag barr: -1.4; MC4R antag cAMP: -7.0

Results for CC(=O)c1cccc(-c2ccnc3c2CC(C(=O)Nc2ccc(Cl)cc2)O3)c1 (centres undefined) ?
ABCB6 inh 2: 97.0; Tb MetRS inh: 18.7*; Exocytosis inh: 10.9; hiPSC survival: 0.2; MC4R ag barr: -2.4; MC4R antag cAMP: -8.0; Tb MetRS conf: 45.6*; Jurkat tox: 21.1*; Tb MetRS inh FP: 21.8*

How did O=C1CC(SCCc2nc3ccccc3[nH]2)C(=O)N1c1ccc(F)c(Cl)c1 (centres undefined) do in these assays?
ABCB6 inh 2: 104.0; Tb MetRS inh: 32.5*; Exocytosis inh: 0.2; hiPSC survival: 8.8; MC4R ag barr: -1.6; MC4R antag cAMP: -0.2; Tb MetRS conf: 54.4*; Jurkat tox: 1.2; Tb MetRS inh FP: 30.3*

Results for CCC1=NN(C(=O)CCc2ccc3c(c2)OCO3)C(O)(C(F)(F)F)C1 (centres undefined) ?
ABCB6 inh 2: 99.0; Tb MetRS inh: -0.6; Exocytosis inh: -1.4; hiPSC survival: -1.7; MC4R ag barr: -2.5; MC4R antag cAMP: 5.5

Screening results deposited in PubChem BioAssay by several laboratories.
